Experimental data collected from several papers.
Target: Serine/threonine-protein kinase MRCK alpha (CDC42BPA, Homo sapiens, UniProt Q5VT25)

| SMILES | effect on | technique | concentration | remaining binding [%] |
| --- | --- | --- | --- | --- |
| CCN1CCN(Cc2ccc(C(=O)Nc3ccc(C)c(Oc4ccc5c(c4)CC(=O)N5)c3)cc2C(F)(F)F)CC1 | binding | competition with immobilised ligand | 1 µM | 100 |
| CCC(=N\O)/C(C)=C/c1ccc(F)cc1 | cell-free assay | competition with immobilised ligand | 1 µM | 100 |
| CN(c1nccc(-c2cnn3ncccc23)n1)C1CC1 | binding |  | 1 µM | 100 |
| O=C(c1ccc(Nc2nccc(-c3cc4ccccc4s3)n2)cc1)N1CCC(N2CCCC2)CC1 | binding | competition with immobilised ligand | 1 µM | 65 |
| FC(F)(F)Oc1cccc(-c2cnc3ccc(-c4ccncc4)nn23)c1 | cell-free assay | competition with immobilised ligand | 5 µM | 69 |
| CN1CCN(c2cnc3c(C4CCN(C(=O)c5ccc(OC(F)(F)F)cc5N)CC4)ncnc3c2)CC1 | cell-free assay | competition with immobilised ligand | 1 µM | 100 |
| N[C@@H]1CCN(c2nccc(-c3cnn4ncccc34)n2)C1 | binding |  | 1 µM | 100 |
| Cc1cc(NC(=O)c2cccc(S(F)(F)(F)(F)F)c2)cc(-n2ccn3nc(-c4cccnc4)cc23)c1 | cell-free assay | competition with immobilised ligand | 1 µM | 88.5 |
| COc1cnc(Nc2cccc(S(N)(=O)=O)c2)nc1N1CCN(c2ccccc2)C(=O)C1 | binding | competition with immobilised ligand | 1 µM | 100 |
| Cc1cnc(Nc2ccc(C(=O)N3CCC(N4CCCC4)CC3)cc2)nc1-c1cc2ccccc2s1 | binding | competition with immobilised ligand | 1 µM | 10 |
| Cc1cnn2ncc(-c3ccnc(N(C)C)n3)c2c1 | binding |  | 1 µM | 87 |
| CN(C)CC#Cc1ccc(OCCCc2sc(N3CCc4cccc(C(=O)Nc5nc6ccccc6s5)c4C3)nc2C(=O)O)c(F)c1 | cell-free assay | competition with immobilised ligand | 1 µM | 97 |
| c1cnn2ncc(-c3ccnc(N4CCC45COC5)n3)c2c1 | binding |  | 1 µM | 100 |
| CS(=O)(=O)N1CCCC(NC(=O)[C@H](CCC2CCCCC2)NC(=O)c2ccc(CNc3ncnc4c3nnn4-c3ccccc3)cc2)C1 (stereo partly shown) | cell-free assay | competition with immobilised ligand | 0.1 µM | 100 |
| O=C(NCCCN1CCOCC1)c1ccc(Nc2nccc(-c3cc4ccccc4s3)n2)cc1 | binding | competition with immobilised ligand | 1 µM | 72 |
| Cc1noc([C@H]2C[C@@H](c3ccc(C(F)(F)F)cc3)CN(C(=O)N3CCS(=O)(=O)C3)C2)n1 | cell-free assay | competition with immobilised ligand | 1 µM | 100 |
| COc1ccnn2ncc(-c3ccnc(N(C)C)n3)c12 | binding |  | 1 µM | 100 |
| O=C(Nc1c[nH]nc1C(=O)NC1CCNCC1)c1cc(F)cc(F)c1 | binding | competition with immobilised ligand | 1 µM | 95 |
| F[C@@H]1CCN(c2nccc(-c3cnn4ncccc34)n2)C1 | binding |  | 1 µM | 100 |
| O=C1CCc2cc(Nc3cc(OC4CCOCC4)c([N+](=O)[O-])cc3Cl)ccc2N1 | cell-free assay | competition with immobilised ligand | 1 µM | 91 |
| CN(C)c1nccc(-c2cnc3ncccn23)n1 | binding |  | 1 µM | 83 |
| C=CC(=O)N1CCC(C(=O)NCC(=O)N2CCN(c3nc(-c4cnc(N)nc4C(F)F)nc(N4CCOCC4)n3)CC2)CC1 | binding | competition with immobilised ligand | 1 µM | 100 |
